In ChEMBL document CHEMBL1124717, “Structural requirements for agonist actions at the benzodiazepine receptor: studies with analogues of 6-(benzyloxy)-4-(methoxymethyl)-beta-carboline-3-carboxylic acid ethyl ester” (J Med Chem, 1990):

Legend:
[1] = Partition coefficient (logP); format: physicochemical; conditions: octanol/water
[2] = biological target: GABA-A receptor; anion channel; experiment: In vitro inhibition of [3H]flunitrazepam binding to GABA-A Benzodiazepine receptor of rat cerebral cortex membranes; format: cell membranes, Membrane
Method in brief: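 Washed rat cerebral cortex membranes (adult male Sprague-Dawley, 175–250 g) in 50 mM Tris-HCl pH 7.4, three wash spins at 20000g. Incubated with [3H]flunitrazepam (final 0.9–1.1 nM) and six to eight inhibitor concentrations for 120 min at 4 °C, then filtered. Nonspecific binding defined with Ro 15-1788 (10 μM). IC50 from sigmoid fit; mean of at least two determinations.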

Mus musculus = experiment: In vivo anticonvulsant activity was determined in male NIH/Swiss mice after intraperitoneal administration; Antagonist; format: functional, organism-based
Method in brief: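 Male NIH/Swiss mice (20–25 g) dosed ip with drug in 20% diluted Emulphor/80% saline, or vehicle. Antagonism run in groups of 10: test agent at various doses, diazepam (2.5 mg/kg) 15 min later, then PTZ challenge (80 mg/kg) after another 15 min. Seizures scored over 15 min. EC50 read graphically from percent convulsions versus log dose.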

| IC50 [2] [nM] | Compound | logP [1] | EC50 (Mus musculus) [mg/kg] |
| --- | --- | --- | --- |
| 0.9 | CCOC(=O)c1[nH]cc2nc3ccc(O)cc3c-2c1COC | 1.44 |  |
| 0.5 | CCOC(=O)c1[nH]cc2nc3ccc(OC)cc3c-2c1COC |  | 1.25 |
| 8.9 | CCOC(=O)c1cc2c3cc(OCc4ccccc4)ccc3nc-2c[nH]1 |  |  |
| > 5000 | CCOC(=O)c1ncc2c(c1CC)c1cc(OCc3ccccc3)ccc1n2C |  |  |
| > 5000 | CCOC(=O)c1cc2c3cc(OCc4ccccc4)ccc3n(C)c2cn1 |  |  |
| 22 | CCOC(=O)c1[nH]cc2nc3ccc(OCc4ccccc4)cc3c-2c1CC |  |  |
| 945 | CCOC(=O)c1ncc2c(c1COC)c1cc(OCc3ccccc3)ccc1n2C |  |  |

| Compound | IC50 [2] [nM] | logP [1] | EC50 (Mus musculus) [mg/kg] |
| --- | --- | --- | --- |
| CCOC(=O)c1ncc2[nH]c3ccc(OCc4ccccc4)cc3c2c1COC | 1 | 3.97 |  |
| CCOC(=O)c1ncc2[nH]c3ccccc3c2c1COC | 2.3 |  | 15 |
